Published values collected from several papers.
Lines come from different studies, so protocols differ.

c1ccc(CNc2nc(N3CCNc4ccccc43)nc3ccccc23)cc1 has a solubility of 0.02 µg/mL (aqueous buffer; pH 7.4).
Cl.NC1CCN(c2nc3cc(Cl)ccc3n2Cc2ccccc2)CC1 gave a solubility of over 150 µM (shake flask; aqueous buffer; 20 h; pH 6.5; 25 °C).
[Cl-].c1ccc2nc(Cn3c[n+](Cc4ccc5ccccc5n4)c4ccccc43)ccc2c1 has a solubility of over 500 µg/mL (water).
The solubility of CC(C)(C)n1nc(-c2cnc3cc(OCC4CC4)ccc3c2)c(C(N)=O)c1N is reported as 26.8 µM (PBS; pH 6.5; 25 °C).
Cc1c(F)cccc1NC(=O)Nc1ccc(Cl)c(S(=O)(=O)[C@H]2CCCNC2)c1O gave a solubility of 68 µg/mL (aqueous buffer; 4 h; pH 10).
For CCOc1ccc2cc(-c3nn(C4CCCC4)c(N)c3C(N)=O)cnc2c1, the solubility was 98.7 µM (PBS; pH 6.5; 25 °C).
CC(C)CC(=O)N1CCC[C@H](COc2cccc3c2C(N)=NS(=O)(=O)N3)C1 has a solubility of 240 µM (aqueous buffer; pH 7.1).
O=C(Nc1ccc(S(=O)(=O)N2CCC(Cl)CC2)cc1)c1ccc([N+](=O)[O-])o1 gave a solubility of 9.4 µM (PBS; pH 7.4).
O=C(/C=C/c1ccc(CN(CCO)CCc2c[nH]c3ccccc23)cc1)NO has a solubility of 8 µg/mL (HPLC; water; 48 h; pH 6; 25 °C).
CCOC(=O)C1=C(C)NC(C)=C(C(=O)OC)C1c1cccc(Cl)c1Cl (stereo not drawn) has a solubility of 40 µg/mL (FaSSIF; 24 h; pH 7.4; 37 °C).
The solubility of CN1CCN([C@H]2CC[C@@H](Nc3nccc4[nH]c(-c5cc(F)cc(F)c5)nc34)CC2)CC1 is reported as over 200 µM (shake flask; aqueous buffer; pH 6.5).
For CC#Cc1cncc(-c2ccc3c(c2)[C@@]2(N=C(C)C(N)=N2)[C@]2(CC[C@H](OC)CC2)C3)c1, the solubility was over 10000 µg/mL (simulated gastric fluid; 25 °C; acidic).
For CCC(F)(F)c1nc2nc(C)cc(Nc3ccc(S(F)(F)(F)(F)F)cc3)n2n1, the solubility was 15 to 30 µM (nephelometry; aqueous buffer; pH 6.5).
With CC[C@H](C)[C@H](NC(=O)[C@H](CCCNC(=N)N)NC(=O)[C@H](CCC(=O)O)NC(C)=O)C(=O)N[C@H]1CSSC[C@@H](C(=O)N[C@H](C(N)=O)[C@@H](C)O)NC(=O)[C@H](CCCNC(=N)N)NC(=O)[C@H](Cc2c[nH]cn2)NC(=O)[C@H](C)NC(=O)CNC(=O)[C@H](Cc2c[nH]c3ccccc23)NC(=O)[C@H](CC(=O)O)NC(=O)[C@H](CCC(N)=O)NC(=O)[C@H](Cc2c[nH]c3ccccc23)NC(=O)[C@H](C(C)C)NC1=O the solubility was 4290 µg/mL (PBS; pH 7.4).
Cl.Clc1ccc2c(nc(N3CCNCC3)n2Cc2ccccc2)c1-c1ccccc1 has a solubility of 195 µM (shake flask; aqueous buffer; 20 h; pH 6.5; 25 °C).
The solubility of COc1cccc2c(NCc3ccccc3)nc(NCc3ccccc3)nc12 is reported as 1 µg/mL (aqueous buffer; pH 6.2).
With CC(=O)c1cccc(OCc2cc(C(=O)N(C)[C@@H](C)c3ccccn3)no2)c1 the solubility was 96 µM (PBS).
With Cc1cc(Nc2ccc(S(F)(F)(F)(F)F)cc2)n2nc(C(C)(F)F)nc2n1 the solubility was 30 to 60 µM (nephelometry; aqueous buffer; pH 6.5).
For COc1ccc2c(c1)c(CC(=O)O)c(C)n2C(=O)c1ccc(Cl)cc1, the solubility was 246 µg/mL (PBS; 20 h; pH 7.4; 20 °C).
Clc1ccc2c(c1)nc(NCc1ccccn1)n2Cc1ccccc1 gave a solubility of 15 µM (shake flask; aqueous buffer; 20 h; pH 6.5; 25 °C).
With OCCOc1cccc2c(NCc3ccccc3)nc(N3CCOc4ccccc43)nc12 the solubility was 0.43 µg/mL (aqueous buffer; pH 7.4).
With Nc1cccc(S(=O)(=O)N2CCN(S(=O)(=O)c3ccc4c(c3)OCCO4)CC2)c1 the solubility was 4.1 µg/mL (aqueous buffer).
O=C(O)c1ccccc1O gave a solubility of 7700 µg/mL (PBS; pH 7.4).
COc1cccc(OC)c1-c1cc(C(=O)N[C@@H](CC(C)C)C(=O)O)nn1-c1ccnc2cc(Cl)ccc12 has a solubility of 52.9 µg/mL (aqueous buffer; pH 5).
With N=C(N)N1CC=C(c2coc(C(=O)Nc3ccc(C4=CCN(C(=N)N)CC4)c(F)c3)c2)CC1 the solubility was 58 µg/mL (shake flask; aqueous buffer; pH 7.4).
For CCCN(C)Cc1cc(-c2[nH]c3cccc(F)c3c(=O)c2C)ccc1Cc1ccc(OC(F)(F)F)cc1, the solubility was under 0.2 µM (PBS; pH 7.4).
The solubility of CSC[C@H]1O[C@@H](n2cnc3c(N)ncnc32)[C@H](O)[C@@H]1O is reported as 110 µM (PBS).
With CCCCCCN1CCCC1=O the solubility was 79000 µM (PBS; 48 h; pH 7.4; 25 °C).
O=C(O)Cc1ccccc1Nc1c(Cl)cccc1Cl has a solubility of 1940 µg/mL (PBS; pH 7.4).
CCc1nc2nc(C)cc(Nc3cccc(Cl)c3)n2n1 gave a solubility of 170 to 350 µM (nephelometry; aqueous buffer; pH 6.5).
The solubility of O=C(c1ccccn1)N(Cc1cccs1)C1(C(=O)NC2CCCCC2)CCCCC1 is reported as 6.5 µg/mL (aqueous buffer; pH 7.4).
N=C(N)NCc1ccc(NC(=O)C23CCC(C(=O)Nc4ccc(C5=CCN(C(=N)N)CC5)cc4)(CC2)CC3)cc1 gave a solubility of 46 µg/mL (shake flask; aqueous buffer; pH 7.4).
Cl.Clc1ccc2c(nc(N3CCNCC3)n2Cc2ccccc2)c1-c1ccncc1 gave a solubility of 200 µM (shake flask; aqueous buffer; 20 h; pH 6.5; 25 °C).
For CCc1nc2nc(C)cc(Nc3ccc(S(F)(F)(F)(F)F)cc3)n2n1, the solubility was 34 to 66 µM (nephelometry; aqueous buffer; pH 6.5).
CC(C)(C)n1nc(-c2ccc3nc(OC4CCC4)ccc3c2)c(C(N)=O)c1N gave a solubility of 80.6 µM (PBS; pH 6.5; 25 °C).
Cc1c(F)cccc1Nc1nc(NCc2ccccc2)c2ccccc2n1 has a solubility of 0.05 µg/mL (aqueous buffer; pH 6.2).
CN1CCN(CC2CCN(c3cccc4[nH]c(-c5cc(F)cc(F)c5)nc34)CC2)CC1 has a solubility of over 200 µM (shake flask; aqueous buffer; pH 6.5).
The solubility of COc1cccc(OC)c1-c1nc(C(=O)N[C@@H](CC(C)C)C(=O)O)cn1-c1cccc2ccccc12 is reported as over 145 µg/mL (aqueous buffer; pH 7.4).
With Cc1ccc(F)cc1Nc1nc(NCc2ccccc2)c2ccccc2n1 the solubility was 5.6 µg/mL (aqueous buffer; pH 5).
For O=C(Nc1cc(F)c(F)c(F)c1)c1ccc(F)c(S(=O)(=O)NCc2cccc(B(O)O)c2)c1, the solubility was 329 µg/mL (aqueous buffer; pH 7).
CN1CCN(CC2CCN(c3nccc4[nH]c(-c5cccc(OCCN)c5)nc34)CC2)CC1 has a solubility of over 200 µM (shake flask; aqueous buffer; pH 6.5).
COc1c(Cl)cccc1Nc1nc(NCc2ccccc2)c2ccccc2n1 gave a solubility of 0.06 µg/mL (aqueous buffer; pH 7.4).
[Br-].c1ccc(-c2n(Cc3ccc4ccccc4c3)cc[n+]2Cc2ccc3ccccc3c2)cc1 gave a solubility of under 500 µg/mL (water).
With COc1ccc(Nc2nc(NCc3ccccc3)c3ccccc3n2)cc1F the solubility was 3.4 µg/mL (aqueous buffer; pH 5).
CNC(=O)c1ccc(N(Cc2ccc(C3CCCCC3)cn2)C(=O)[C@H]2CCN2S(=O)(=O)c2c(F)c(F)c(F)c(F)c2F)cc1O has a solubility of 131 µg/mL (simulated intestinal fluid).
For Cc1ccc(Nc2nc(NCc3ccccc3)c3ccccc3n2)cc1F, the solubility was 0.13 µg/mL (aqueous buffer; pH 5).
With CCCn1nc(C(=O)N2CCCCC2)c2c1CCC(N1CCc3ccccc3C1)C2 (stereo not drawn) the solubility was 713 µM (PBS; 16 h; pH 7.4).
CCc1cc(O)ccc1-c1ccc2c(-c3nc4c([nH]3)CN(C(C)C)[C@H](C(=O)N3CC(N(C)C)C3)C4)n[nH]c2c1 gave a solubility of 13 µM (aqueous buffer).
CCCCCCCCO has a solubility of 6000 µM (PBS; 48 h; pH 7.4; 25 °C).
With CC(C)c1cccc2c(-c3ccccc3)cc(-c3ccc(-c4ccc(C(=O)O)cc4)[nH]3)nc12 the solubility was 71.6 µM (PBS; pH 7.4).
For COCCc1nc2nc(C)cc(Nc3ccc(C(F)(F)F)cc3)n2n1, the solubility was 71 to 140 µM (nephelometry; aqueous buffer; pH 6.5).
With O=C(O)c1ccc(-c2nnc(-c3ncccn3)nn2)cc1 the solubility was at most 200 µM (water).
CCOc1ccc2cc(-c3nn(C4CCCCC4)c(N)c3C(N)=O)cnc2c1 gave a solubility of 34.3 µM (PBS; pH 6.5; 25 °C).
For COc1ccccc1C(=O)Nc1cccc(NC(=O)c2cccc(C)c2)c1, the solubility was 0.47 µM (aqueous buffer; pH 7.4).
